Laboratory results from ChEMBL document CHEMBL5058577, “EUbOPEN Chemogenomics Library 2 (Multiplex)” (2022).

Tested on: HEK-293T
Test: Multiplex assay against HEK293T
Format: toxicity, cell-based
Conditions: human
Outline: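 Tubulin, mitochondrial-mass and membrane-permeability phenotypes are per cents of healthy-nucleus cells. Cells were gated by CellPathfinder machine learning into Hoechst high-intensity objects or normal cells, normal cells into healthy, pyknosed or fragmented nuclei, and pyknosed cells into mitotic or apoptotic. Before that, live cells stained at seeding with Hoechst33342, BioTracker Green Microtubule Cytoskeleton Dye, MitoTracker Red and Annexin V Alexa Fluor 680 were imaged on a CQ1 microscope at 37°C and 5% CO2 after compound addition.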

[1] = 12 h, 1 µM, compound concentration 1 uM, replicate 1
[2] = 12 h, 1 µM, compound concentration 1 uM, replicate 2
[3] = 12 h, 10 µM, compound concentration 10 uM, replicate 1
[4] = 12 h, 10 µM, compound concentration 10 uM, replicate 2
[5] = 24 h, 1 µM, compound concentration 1 uM, replicate 1
[6] = 24 h, 1 µM, compound concentration 1 uM, replicate 2
[7] = 24 h, 10 µM, compound concentration 10 uM, replicate 1
[8] = 24 h, 10 µM, compound concentration 10 uM, replicate 2
[9] = 48 h, 1 µM, compound concentration 1 uM, replicate 1
[10] = 48 h, 1 µM, compound concentration 1 uM, replicate 2
[11] = 48 h, 10 µM, compound concentration 10 uM, replicate 1
[12] = 48 h, 10 µM, compound concentration 10 uM, replicate 2

SMILES: COc1ccccc1N1CCN(C[C@@H](C(=O)NC(C)(C)C)c2ccccc2)CC1.Cl.Cl
- Population Apoptotic (%) [1]: 24%
- Population Fragmented Nuclei (%) [1]: 7%
- Population Healthy Nuclei (%) [1]: 77%
- Population Hoechst High Intensity Objects (%) [1]: 7%
- Population Membrane Permeable-Phenotype (%) [1]: 0%
- Population Mitochondria Different-Phenotype (%) [1]: 48%
- Population Mitotic Cells (%) [1]: 75%
- Population Normal (%) [1]: 92%
- Population Pyknosed Nuclei (%) [1]: 14%
- Population Tubulin-Different-Phenotype (%) [1]: 47%
- Total Cell Count [1]: 434
- Population Apoptotic (%) [2]: 42%
- Population Fragmented Nuclei (%) [2]: 4%
- Population Healthy Nuclei (%) [2]: 76%
- Population Hoechst High Intensity Objects (%) [2]: 6%
- Population Mitochondria Different-Phenotype (%) [2]: 77%
- Population Mitotic Cells (%) [2]: 57%
- Population Normal (%) [2]: 93%
- Population Pyknosed Nuclei (%) [2]: 19%
- Population Tubulin-Different-Phenotype (%) [2]: 35%
- Total Cell Count [2]: 300
- Population Apoptotic (%) [3]: 62%
- Population Fragmented Nuclei (%) [3]: 7%
- Population Healthy Nuclei (%) [3]: 69%
- Population Hoechst High Intensity Objects (%) [3]: 7%
- Population Membrane Permeable-Phenotype (%) [3]: 0%
- Population Mitochondria Different-Phenotype (%) [3]: 88%
- Population Mitotic Cells (%) [3]: 37%
- Population Normal (%) [3]: 92%
- Population Pyknosed Nuclei (%) [3]: 23%
- Population Tubulin-Different-Phenotype (%) [3]: 74%
- Total Cell Count [3]: 333
- Population Apoptotic (%) [4]: 58%
- Population Fragmented Nuclei (%) [4]: 5%
- Population Hoechst High Intensity Objects (%) [4]: 16%
- Population Mitochondria Different-Phenotype (%) [4]: 79%
- Population Mitotic Cells (%) [4]: 41%
- Population Normal (%) [4]: 83%
- Population Pyknosed Nuclei (%) [4]: 25%
- Population Tubulin-Different-Phenotype (%) [4]: 59%
- Total Cell Count [4]: 231
- Population Apoptotic (%) [5]: 19%
- Population Fragmented Nuclei (%) [5]: 8%
- Population Healthy Nuclei (%) [5]: 81%
- Population Hoechst High Intensity Objects (%) [5]: 4%
- Population Membrane Permeable-Phenotype (%) [5]: 0%
- Population Mitochondria Different-Phenotype (%) [5]: 31%
- Population Mitotic Cells (%) [5]: 80%
- Population Normal (%) [5]: 95%
- Population Pyknosed Nuclei (%) [5]: 9%
- Population Tubulin-Different-Phenotype (%) [5]: 29%
- Total Cell Count [5]: 563
- Population Apoptotic (%) [6]: 34%
- Population Fragmented Nuclei (%) [6]: 11%
- Population Healthy Nuclei (%) [6]: 76%
- Population Hoechst High Intensity Objects (%) [6]: 6%
- Population Mitochondria Different-Phenotype (%) [6]: 54%
- Population Mitotic Cells (%) [6]: 65%
- Population Normal (%) [6]: 93%
- Population Pyknosed Nuclei (%) [6]: 11%
- Population Tubulin-Different-Phenotype (%) [6]: 28%
- Total Cell Count [6]: 387
- Population Apoptotic (%) [7]: 45%
- Population Fragmented Nuclei (%) [7]: 8%
- Population Healthy Nuclei (%) [7]: 68%
- Population Hoechst High Intensity Objects (%) [7]: 7%
- Population Membrane Permeable-Phenotype (%) [7]: 0%
- Population Mitochondria Different-Phenotype (%) [7]: 77%
- Population Mitotic Cells (%) [7]: 54%
- Population Normal (%) [7]: 92%
- Population Pyknosed Nuclei (%) [7]: 23%
- Population Tubulin-Different-Phenotype (%) [7]: 61%
- Total Cell Count [7]: 377
- Population Apoptotic (%) [8]: 66%
- Population Healthy Nuclei (%) [8]: 76%
- Population Hoechst High Intensity Objects (%) [8]: 14%
- Population Mitochondria Different-Phenotype (%) [8]: 73%
- Population Mitotic Cells (%) [8]: 33%
- Population Normal (%) [8]: 85%
- Population Pyknosed Nuclei (%) [8]: 15%
- Population Tubulin-Different-Phenotype (%) [8]: 48%
- Total Cell Count [8]: 251
- Population Apoptotic (%) [9]: 22%
- Population Fragmented Nuclei (%) [9]: 13%
- Population Healthy Nuclei (%) [9]: 78%
- Population Hoechst High Intensity Objects (%) [9]: 2%
- Population Membrane Permeable-Phenotype (%) [9]: 1%
- Population Mitochondria Different-Phenotype (%) [9]: 19%
- Population Mitotic Cells (%) [9]: 77%
- Population Normal (%) [9]: 97%
- Population Pyknosed Nuclei (%) [9]: 8%
- Population Tubulin-Different-Phenotype (%) [9]: 18%
- Total Cell Count [9]: 908
- Population Apoptotic (%) [10]: 38%
- Population Fragmented Nuclei (%) [10]: 10%
- Population Healthy Nuclei (%) [10]: 80%
- Population Hoechst High Intensity Objects (%) [10]: 6%
- Population Membrane Permeable-Phenotype (%) [10]: 0%
- Population Mitochondria Different-Phenotype (%) [10]: 37%
- Population Mitotic Cells (%) [10]: 61%
- Population Normal (%) [10]: 93%
- Population Pyknosed Nuclei (%) [10]: 9%
- Population Tubulin-Different-Phenotype (%) [10]: 20%
- Total Cell Count [10]: 480
- Population Apoptotic (%) [11]: 50%
- Population Fragmented Nuclei (%) [11]: 14%
- Population Healthy Nuclei (%) [11]: 72%
- Population Hoechst High Intensity Objects (%) [11]: 6%
- Population Membrane Permeable-Phenotype (%) [11]: 0%
- Population Mitochondria Different-Phenotype (%) [11]: 59%
- Population Mitotic Cells (%) [11]: 49%
- Population Normal (%) [11]: 93%
- Population Pyknosed Nuclei (%) [11]: 13%
- Population Tubulin-Different-Phenotype (%) [11]: 44%
- Total Cell Count [11]: 467
- Population Apoptotic (%) [12]: 62%
- Population Fragmented Nuclei (%) [12]: 10%
- Population Healthy Nuclei (%) [12]: 76%
- Population Hoechst High Intensity Objects (%) [12]: 5%
- Population Mitochondria Different-Phenotype (%) [12]: 58%
- Population Mitotic Cells (%) [12]: 37%
- Population Normal (%) [12]: 94%
- Population Tubulin-Different-Phenotype (%) [12]: 36%
- Total Cell Count [12]: 375
